Beta cell apopt: beta cell apoptosis inhibition; INS-1E cytokine-induced death, ATP luminescence, 48 h; percent of positive-control rescue, neutral wells zero; protection from apoptosis, % (concentration not given with the values); hit rate 0.8% among 300,000;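 active means Every replicate reaches about 75%, or at least half do and their mean reaches it too, limit read from the data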;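 further: 0% = cytokine-treated negative control wells and 100% = positive control rescue; higher means more ATP so stronger rescue from cytokine killing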
Lmaj promast: Leishmania major promastigote growth inhibition. Leishmania major promastigotes, resazurin fluorescence viability. inhibition, % at 10 µM. hit rate 9% among 200,000; in the data active means inhibition above about 50%;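 further: promastigotes grown with compound for 44 hours at 28 °C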
CSC inhib: blocks cancer stem cells; cancer stem cell-like cells viability, luminescence; inhibition, % at 7.5 µM; hit rate 1.1% among 300,000; AID 2717; in the data active means inhibition above about 75%; tested in HMLE shEcad cells
T cruzi repl: blocks replication of Trypanosoma cruzi | T. cruzi beta-gal in NIH3T3, luminescence, 90 h | inhibition, % (no concentration beside the values) | hit rate 1.4% among 300,000;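 active means mean inhibition across valid replicates above about 55%, limit read from the data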;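 further: signal also drops with host cell toxicity which is not excluded here; 0% = plate median of DMSO wells and 100% = zero luminescence signal; higher percent means less beta-gal luminescence so fewer parasites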
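System: Mouse NIH/3T3 fibroblasts infected with β-gal-expressing T. cruzi Tulahuen C4 | Quantity: NIH/3T3 cells, 5,000 per well | Reagent: 5000 reporter trypomastigotes per well | Dosing: Compound pinned at 50 nL/well, DMSO | Schedule: 3 h host attachment, then at least 90 h co-culture | Detection: GalScreen luminescence, 60 min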
Mdm2 MdmX PPI: inhibitors of human Mdm2/MdmX interaction. AID 485346. inhibition, % at 8 µM. hit rate 3% among 330,000. SaOS-2 split-luciferase Mdm2/MdmX complementation, luminescence. O15151+Q00987;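 active means inhibition of at least 50% at 8 µM in the primary screen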
Target sequence (O15151 whole entry, looked up): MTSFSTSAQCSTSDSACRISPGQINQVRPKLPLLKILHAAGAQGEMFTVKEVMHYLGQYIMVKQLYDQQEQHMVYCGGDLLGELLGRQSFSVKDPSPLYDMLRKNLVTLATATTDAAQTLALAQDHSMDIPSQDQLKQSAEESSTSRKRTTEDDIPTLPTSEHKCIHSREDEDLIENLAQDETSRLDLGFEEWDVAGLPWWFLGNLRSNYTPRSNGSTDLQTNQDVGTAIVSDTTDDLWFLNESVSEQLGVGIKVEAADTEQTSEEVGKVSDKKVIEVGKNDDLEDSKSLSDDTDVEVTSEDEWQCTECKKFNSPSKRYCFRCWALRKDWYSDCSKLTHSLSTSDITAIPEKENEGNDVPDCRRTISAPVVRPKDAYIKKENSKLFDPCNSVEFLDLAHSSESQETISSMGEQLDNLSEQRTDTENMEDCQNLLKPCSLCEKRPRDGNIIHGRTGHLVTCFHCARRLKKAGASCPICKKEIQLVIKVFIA
Target sequence (Q00987 whole entry, looked up): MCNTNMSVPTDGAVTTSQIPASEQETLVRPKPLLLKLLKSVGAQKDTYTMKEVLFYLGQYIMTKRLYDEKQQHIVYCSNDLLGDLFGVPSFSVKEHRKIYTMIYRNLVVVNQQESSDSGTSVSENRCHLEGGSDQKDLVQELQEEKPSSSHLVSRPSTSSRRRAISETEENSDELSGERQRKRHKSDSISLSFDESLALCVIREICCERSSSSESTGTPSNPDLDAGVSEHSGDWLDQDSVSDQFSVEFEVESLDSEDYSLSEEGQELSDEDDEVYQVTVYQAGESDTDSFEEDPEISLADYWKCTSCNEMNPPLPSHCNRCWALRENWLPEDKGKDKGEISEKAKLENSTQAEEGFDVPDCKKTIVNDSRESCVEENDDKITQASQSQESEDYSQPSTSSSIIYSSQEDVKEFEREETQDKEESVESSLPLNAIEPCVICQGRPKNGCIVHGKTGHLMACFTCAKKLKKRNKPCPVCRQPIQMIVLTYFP
SKKanGAS inh: blocks kanamycin growth of S. pyogenes SKKanGAS strain | BacTiter-Glo, 6 h | inhibition, % at 7.5 µM | hit rate 1.3% among 300,000 | AID 1662;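 active means mean replicate score, as percent of positive control median, at least 50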;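 further: strain carries kanamycin resistance gene driven by streptokinase promoter and grows in 40 µg/ml kanamycin; loss of luminescence reflects streptokinase promoter inhibition or plain growth inhibition; 0% = median of DMSO wells and 100% = positive control at its reference dose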
* = called active by the depositor; x = no result shown. In the library only some 9.4% were active in any assay of this set; here they are far more common.

SMILES | Beta cell apopt | Lmaj promast | CSC inhib | T cruzi repl | Mdm2 MdmX PPI | SKKanGAS inh
Cc1[nH]c2ccc(C(=O)NCCCN3CCOCC3)cc2c1C | -7 | x | 4 | -10 | 9 | -7
CC(=O)Nc1ccc(OCCC[n+]2ccccc2)cc1 | -5 | -4 | -8 | 0 | 18 | 4
Cc1cc(C(=O)NC2CCCc3c2cnn3-c2cccc(C)c2C)n(C)n1 (stereo unspecified) | 112* | x | 18 | -98 | 5 | -5
Cc1cc(C)c2c(C(C)(C)C)nn(-c3ccccc3)c2n1 | -8 | x | 5 | -18 | 4 | 60*
O=C1C=C(c2ccccc2)CC(c2cccs2)C1n1cnc([N+](=O)[O-])c1 (stereo unspecified) | 4 | -1 | x | -9 | 12 | 7
CC[n+]1c(C)sc2cc(OC)ccc21 | -4 | 36 | 7 | 0 | 6 | 0
COc1cc(/C=C/C(=O)Nc2cc(S(=O)(=O)N3CCOCC3)ccc2N2CCCC2)cc(OC)c1OC | 3 | 8 | -3 | -4 | 21 | 0
Cc1ccc(CN2CCC(c3nc4ccc(Cl)cc4[nH]3)CC2)cc1 | -10 | 92* | 17 | 41 | 22 | -3
Cc1ccc(NCc2n[nH]c(=S)n2Cc2ccccc2)cc1Cl | x | 3 | x | -6 | x | 24
COc1ccc(/C=N/NC(=O)c2ccc(COc3ccccc3Cl)o2)c(OC)c1C | 12 | 56* | -5 | -10 | 45 | -8
O=c1[nH]c2ccccc2c2cn(-c3ccccc3)nc12 | -11 | x | 3 | -7 | 23 | -7
CCN1C(=O)CC(N2CCN(c3ccc(C(=O)c4ccncc4)cc3)CC2)C1=O (stereo unspecified) | -4 | 73* | -10 | 0 | -4 | 2
COc1ccc(C(=O)C2CCCN(Cc3cnc(N4CCCC4)s3)C2)cc1OC (stereo unspecified) | -1 | 72* | 0 | 67* | 33 | 5
CCn1c(SCC(=O)Nc2nc(-c3ccc(C)cc3)cs2)nnc1-c1ccccc1O | 6 | 100* | x | 23 | 30 | 55*
COc1ccc(C(=O)Nc2oc(-c3ccccc3)c(-c3ccccc3)c2C#N)cc1 | 10 | 86* | 45 | 22 | 21 | 10
O=C1c2cccnc2C(=O)N1c1cccc([N+](=O)[O-])c1 | -2 | x | -9 | -16 | 24 | -3
O=C(CSc1c2c(nc3cc(Cl)ccc13)CCCC2)NCCN1CCOCC1 | -4 | 59* | -1 | 27 | 28 | 0
Cc1ccc(C(=O)CC(=O)c2ccc(C)cc2O)cc1 | -3 | x | 12 | -6 | x | 62*
CCOc1c(Br)cc(CNCc2cccs2)cc1OC | -12 | 3 | 4 | 0 | 2 | 2
CN1CCC(OC(=O)c2ccccc2)CC1 | -2 | x | 16 | 60* | -1 | -5
COc1cc(O)c(C(CCN2CCOCC2)c2cc(OC)c(OC)c(OC)c2)c(OC)c1 (stereo unspecified) | -2 | x | -5 | -18 | 14 | -2
CC1CC(C)CN(C(=O)c2cc3ccccc3o2)C1 (stereo unspecified) | 8 | x | 4 | 5 | 1 | -11
Cc1ccccc1CNC(=O)C1CCN(c2nnc(N3CCCC3=O)s2)CC1 | -2 | x | 1 | -14 | 35 | -3
NC(N)=NCCCC(NC(=O)c1ccccc1)C(=O)Nc1ccc2ccccc2c1 (stereo unspecified) | -3 | x | -3 | x | -30 | x
CCCCNCc1cc(Br)c(OCc2cccs2)c(OC)c1 | 5 | 101* | -18 | 44 | 45 | 1
SMILES | Beta cell apopt | Lmaj promast | CSC inhib | T cruzi repl | Mdm2 MdmX PPI | SKKanGAS inh
COc1cc(C2CC(=O)Nc3cc(C)c(C)cc32)cc(OC)c1OC (stereo unspecified) | -6 | 4 | 50 | -7 | 38 | 6
COc1ccc(/C=N/NC(=O)c2cccc(NC(=O)c3ccccc3Cl)c2)c(OC)c1 | 2 | 53* | -5 | -12 | 20 | 5
Cc1[nH]c2ccccc2c1C(=O)CCl | x | 99* | x | 28 | x | -7
COc1ccc(OCC(=O)Nc2ccccc2N2CCN(C)CC2)cc1 | -3 | x | 1 | 7 | 1 | 1
C=CCc1cccc2cc(C(=O)Nc3ccccc3C(=O)O)c(=O)oc12 | x | -5 | x | x | x | x
CCN1CCN(C(=S)c2ccc(Br)cc2)CC1 | -3 | 85* | -7 | 19 | 21 | -3
O=C(NCc1cccnc1)c1ccc(Br)s1 | 5 | x | -8 | -2 | 2 | 4
CC(C)C[C@H](NC(=O)N1CCn2c1nc1ccccc12)C(=O)N[C@@H](Cc1ccccc1)C(=O)O | -3 | x | 6 | -11 | 42 | 3
CCOC(=O)C1=C(C)C2C3C(=O)N(c4ccc(C)cc4C)C(=O)C3C1(C)C1C(=O)N(c3ccc(C)cc3C)C(=O)C21 (stereo unspecified) | x | 74* | -14 | 3 | -6 | 2
Fc1ccccc1COc1ccc(Br)cc1CNCc1ccncc1 | -4 | 100* | 12 | 50 | 0 | 2
NC(=S)Nc1ccc(Cl)cc1Cl | -3 | x | 22 | 0 | 0 | -2
COc1ccc2cc(C(=O)C3CCCN(Cc4cnc(C)s4)C3)ccc2c1 (stereo unspecified) | 13 | 79* | -5 | 16 | 17 | 3
O=[N+]([O-])c1cccc(N/N=C/c2cccc(O)c2O)c1 | 12 | 90* | 37 | 35 | 24 | 7
COc1cc(OC)cc(C(=O)NC(=S)NNC(=O)[C@H]2C[C@@H]2c2ccccc2)c1 | 4 | x | 26 | -15 | -3 | 105*
O=C(CCSc1nnc(-c2ccco2)o1)N1CCOCC1 | -3 | -7 | -13 | -6 | 14 | 0
CC(C)c1ccc(CN2CCN(C(=O)CCl)CC2)cc1 | x | 99* | x | x | x | x
CCOC(=O)N1CCc2c(sc(NC(=O)CN(CC)CC)c2C#N)C1 | 0 | x | -8 | -3 | -22 | -3
CC(NC(=O)c1ccccc1)c1nc2ccccc2n1Cc1ccc(C#N)cc1 (stereo unspecified) | -3 | 19 | 5 | 10 | 0 | -2
C/C(=N\NC(=O)CNC(=O)c1cccs1)c1ccc(Cl)c(Cl)c1 | -1 | x | -10 | 16 | -7 | 2
COc1ccccc1NC(=O)N1CCN(Cc2ccc3c(c2)OCO3)CC1 | -1 | x | 0 | -1 | -3 | -6
Cc1cc(/C=C2\C(=N)N3N=C(S(C)(=O)=O)SC3=NC2=O)c(C)n1Cc1ccccc1 | -2 | 5 | x | 17 | 6 | 54*
CCCOCCc1nnc(N)s1 | -1 | x | -8 | -8 | 13 | 0
CC1C(=O)N2CCCc3cc(NC(=O)c4ccccc4F)cc1c32 (stereo unspecified) | -1 | x | 7 | 1 | 22 | 0

High-throughput results (PubChem BioAssay)
